Data published in ChEMBL document CHEMBL4613238, “Synthesis and biological activity of thieno[3,2-d]pyrimidines as potent JAK3 inhibitors for the treatment of idiopathic pulmonary fibrosis” (Bioorg Med Chem, 2020).
Active and inactive are the calls of the source. The rule behind the calls is not given here.

Assays:
Mus musculus [1] = assay: Antifibrotic activity against bleomycin-induced pulmonary fibrosis C57BL/6J mouse model assessed as reduction in oxidative stress by measuring reduction in MDA level in plasma at 120 mg/kg, po administered via gavage qd for 14 days at 3 days post bleomycin challenge; assay type: functional, organism-based
In short: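 After 33 μg intratracheal bleomycin, female C57BL/6J mice were gavaged once daily for 14 days from day 3 (vehicle saline, 1.4% DMSO; n=8). MDA was measured in heparinized plasma with a kit by absorbance at 532 nm; mean ± SEM.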

Mus musculus [2] = assay: Antifibrotic activity against bleomycin-induced pulmonary fibrosis C57BL/6J mouse model assessed as reduction in lung coefficient at 120 mg/kg, po administered via gavage qd for 14 days at 3 days post bleomycin challenge; assay type: functional, organism-based
In short: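 Bleomycin was given intratracheally (33 μg) to female C57BL/6J mice, 5‒6 weeks old. Daily oral gavage followed for 14 days from day 3, with 1.4% DMSO saline vehicle; n=8 per group. Fresh lungs were weighed and lung index was calculated as lung weight/body weight × 100.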

Mus musculus [3] = assay: Antifibrotic activity against bleomycin-induced pulmonary fibrosis C57BL/6J mouse model assessed as reduction in IL6 expression in plasma at 120 mg/kg, po administered via gavage qd for 14 days at 3 days post bleomycin challenge by FACSCalibur flow cytometry; assay type: functional, organism-based
In short: (§1)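 Female C57BL/6J mice (5‒6 weeks, 20‒25 g) were given 33 μg bleomycin intratracheally in saline under isoflurane. From day 3 they received oral gavage once daily for 14 days, with saline containing 1.4% DMSO as vehicle; n=8 per group. Vena cava blood was heparinized and spun at 3000 rpm for 10 min, and plasma was stored at −20 °C. IL-6, IL-17A and TNF-α were measured by flow cytometry; mean ± SEM.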

Mus musculus [4] = assay: Antifibrotic activity against bleomycin-induced pulmonary fibrosis C57BL/6J mouse model assessed as reduction in IL17A expression in plasma at 120 mg/kg, po administered via gavage qd for 14 days at 3 days post bleomycin challenge by FACSCalibur flow cytometry; assay type: functional, organism-based; in short: as §1
Mus musculus [5] = assay: Antifibrotic activity against bleomycin-induced pulmonary fibrosis C57BL/6J mouse model assessed as reduction in TNF-alpha expression in plasma at 120 mg/kg, po administered via gavage qd for 14 days at 3 days post bleomycin challenge by FACSCalibur flow cytometry; assay type: functional, organism-based; in short: as §1
Mus musculus [6] = assay: Antifibrotic activity against bleomycin-induced pulmonary fibrosis C57BL/6J mouse model assessed as reduction in alveolar septal swelling at 120 mg/kg, po administered via gavage qd for 14 days at 3 days post bleomycin challenge by hematoxylin and eosin staining based light microscopic analysis; assay type: functional, organism-based
In short: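 Intratracheal bleomycin (33 μg) was given to female C57BL/6J mice. Oral gavage started 3 days later and continued once daily for 14 days, with 1.4% DMSO saline as vehicle; n=8. Lungs were formalin-fixed for 24 h and paraffin-embedded. 5 μm sections were H&E-stained and examined by light microscopy at 200×.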

[7] = biological target: T1, Tyrosine-protein kinase JAK3 (Homo sapiens, UniProt P52333); assay: Inhibition of JAK3 (unknown origin)
T1 sequence (P52333 whole entry): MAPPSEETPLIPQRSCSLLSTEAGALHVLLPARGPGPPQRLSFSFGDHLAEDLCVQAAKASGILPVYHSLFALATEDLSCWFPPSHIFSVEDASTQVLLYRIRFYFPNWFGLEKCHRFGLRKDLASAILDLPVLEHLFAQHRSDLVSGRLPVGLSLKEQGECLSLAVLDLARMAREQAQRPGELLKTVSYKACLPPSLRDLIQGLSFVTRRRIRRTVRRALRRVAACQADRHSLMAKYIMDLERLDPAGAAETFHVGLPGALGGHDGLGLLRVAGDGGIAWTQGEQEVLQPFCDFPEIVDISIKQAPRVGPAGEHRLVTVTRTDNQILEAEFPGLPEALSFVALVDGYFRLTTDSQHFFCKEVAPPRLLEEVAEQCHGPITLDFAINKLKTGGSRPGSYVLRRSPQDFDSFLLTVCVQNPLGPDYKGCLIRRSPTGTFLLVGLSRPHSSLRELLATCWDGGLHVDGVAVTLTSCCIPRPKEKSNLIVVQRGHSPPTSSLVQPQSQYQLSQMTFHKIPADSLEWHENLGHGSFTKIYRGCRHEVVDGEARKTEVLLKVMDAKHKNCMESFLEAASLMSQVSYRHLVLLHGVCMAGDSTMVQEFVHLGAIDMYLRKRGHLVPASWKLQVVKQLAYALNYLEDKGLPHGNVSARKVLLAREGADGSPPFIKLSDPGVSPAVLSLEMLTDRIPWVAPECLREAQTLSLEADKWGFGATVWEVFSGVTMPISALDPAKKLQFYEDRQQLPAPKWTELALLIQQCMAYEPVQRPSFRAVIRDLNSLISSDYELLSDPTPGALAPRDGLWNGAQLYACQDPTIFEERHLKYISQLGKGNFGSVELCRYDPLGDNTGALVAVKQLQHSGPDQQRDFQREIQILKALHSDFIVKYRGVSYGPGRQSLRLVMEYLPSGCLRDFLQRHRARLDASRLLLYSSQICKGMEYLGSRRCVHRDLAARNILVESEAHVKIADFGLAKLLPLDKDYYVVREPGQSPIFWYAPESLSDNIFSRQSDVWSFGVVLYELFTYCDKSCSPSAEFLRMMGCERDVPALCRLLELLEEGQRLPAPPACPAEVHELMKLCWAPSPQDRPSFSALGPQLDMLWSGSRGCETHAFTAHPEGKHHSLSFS

[8] = biological target: T2, Tyrosine-protein kinase BTK (Homo sapiens, UniProt Q06187); assay: Inhibition of BTK (unknown origin)
[9] = biological target: Epidermal growth factor receptor (Homo sapiens, UniProt P00533); assay: Inhibition of EGFR (unknown origin)
[10] = biological target: T1, Tyrosine-protein kinase JAK3; assay: Inhibition of recombinant human N-terminal GST-tagged JAK3 (781 to end residues) expressed in baculovirus infected Sf9 cells using poly (Glu,Tyr) 4:1 as substrate incubated for 60 mins in presence of ATP by ADP-Glo kinase assay
In short: (§2)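 ADP-Glo luminescent assay run at compound concentrations of 0.1, 1, 10, 100 and 1000 nM. The kinase reaction ran in 1× kinase buffer for 60 min at room temperature. ADP-Glo reagent was then added to stop the reaction and deplete ATP (40 min, RT), followed by detection reagent (30 min, RT) and a luminescence read. IC50s came from curve fitting; means of three experiments.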

[11] = Cytotoxicity against human NHBE cells assessed as reduction in cell viability by CCK8 assay; assay type: cell-based
In short: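 Human bronchial epithelial (HBE) cells were tested for growth inhibition by CCK-8 assay. IC50 values are means of three separate experiments.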

[12] = biological target: T2, Tyrosine-protein kinase BTK; assay: Inhibition of BTK (unknown origin) by ADP-Glo kinase assay; in short: as §2

T2 sequence (Q06187 whole entry): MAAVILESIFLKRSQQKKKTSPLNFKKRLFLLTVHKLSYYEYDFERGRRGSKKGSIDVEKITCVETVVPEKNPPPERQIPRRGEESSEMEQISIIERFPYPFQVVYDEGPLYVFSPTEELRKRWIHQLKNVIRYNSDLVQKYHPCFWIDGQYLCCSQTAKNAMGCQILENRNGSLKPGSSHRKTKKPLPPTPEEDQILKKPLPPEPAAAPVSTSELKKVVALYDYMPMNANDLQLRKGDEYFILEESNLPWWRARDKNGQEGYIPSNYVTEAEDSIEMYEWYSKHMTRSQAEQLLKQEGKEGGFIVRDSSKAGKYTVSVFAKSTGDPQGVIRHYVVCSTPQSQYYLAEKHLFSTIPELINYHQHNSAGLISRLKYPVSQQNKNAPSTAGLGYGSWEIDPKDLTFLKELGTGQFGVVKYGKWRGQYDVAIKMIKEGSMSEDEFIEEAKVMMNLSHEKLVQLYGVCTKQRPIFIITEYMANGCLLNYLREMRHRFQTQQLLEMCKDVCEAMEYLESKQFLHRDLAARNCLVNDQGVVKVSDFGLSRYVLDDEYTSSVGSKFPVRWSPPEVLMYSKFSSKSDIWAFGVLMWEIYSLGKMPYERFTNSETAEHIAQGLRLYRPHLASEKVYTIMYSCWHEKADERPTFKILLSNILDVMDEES
Sequence of Epidermal growth factor receptor (P00533 whole entry): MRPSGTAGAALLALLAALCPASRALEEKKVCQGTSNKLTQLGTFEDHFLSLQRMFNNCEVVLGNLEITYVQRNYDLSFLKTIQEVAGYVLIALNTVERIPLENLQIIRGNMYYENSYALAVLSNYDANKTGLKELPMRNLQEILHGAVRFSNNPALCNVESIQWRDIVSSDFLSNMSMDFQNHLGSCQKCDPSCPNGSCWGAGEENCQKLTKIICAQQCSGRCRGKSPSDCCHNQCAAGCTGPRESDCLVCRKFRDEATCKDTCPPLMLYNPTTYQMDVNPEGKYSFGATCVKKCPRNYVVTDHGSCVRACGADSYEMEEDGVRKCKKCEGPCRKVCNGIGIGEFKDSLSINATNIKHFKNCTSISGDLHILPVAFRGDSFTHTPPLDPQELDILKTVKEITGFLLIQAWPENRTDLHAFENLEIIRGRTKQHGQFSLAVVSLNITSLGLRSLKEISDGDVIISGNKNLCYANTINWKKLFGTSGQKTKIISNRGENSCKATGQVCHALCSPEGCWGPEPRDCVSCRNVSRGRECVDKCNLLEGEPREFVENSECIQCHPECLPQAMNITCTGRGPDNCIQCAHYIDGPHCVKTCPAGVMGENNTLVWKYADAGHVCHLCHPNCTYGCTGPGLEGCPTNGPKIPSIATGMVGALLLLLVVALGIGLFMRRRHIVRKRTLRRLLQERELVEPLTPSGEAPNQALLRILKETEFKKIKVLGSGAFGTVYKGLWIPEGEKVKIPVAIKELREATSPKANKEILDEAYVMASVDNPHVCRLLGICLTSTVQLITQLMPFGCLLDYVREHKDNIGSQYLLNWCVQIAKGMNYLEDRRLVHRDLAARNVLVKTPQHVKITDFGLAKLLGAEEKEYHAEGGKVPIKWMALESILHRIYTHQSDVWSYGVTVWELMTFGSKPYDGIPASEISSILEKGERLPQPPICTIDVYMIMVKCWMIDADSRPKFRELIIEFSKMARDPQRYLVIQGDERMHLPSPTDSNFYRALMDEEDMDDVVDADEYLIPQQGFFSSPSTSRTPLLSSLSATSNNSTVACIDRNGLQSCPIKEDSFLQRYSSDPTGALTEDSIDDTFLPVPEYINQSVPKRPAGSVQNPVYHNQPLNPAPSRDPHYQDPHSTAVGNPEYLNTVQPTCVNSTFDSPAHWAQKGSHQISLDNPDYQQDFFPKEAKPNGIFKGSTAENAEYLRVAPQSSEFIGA

For `Cc1ccc(=O)n(-c2ccccc2)c1`, the Activity (Mus musculus [1]) was “Active”, the Activity (Mus musculus [2]) was “Active” and the Activity (Mus musculus [3]) was “Active”. For the same compound, the Activity (Mus musculus [4]) was “Active”, the Activity (Mus musculus [5]) was “Active” and the Activity (Mus musculus [6]) was “Active”.
With `C=CC(=O)Nc1cccc(Nc2nc(Nc3ccc(NC(=O)CN4CCOCC4)cc3)ncc2Cl)c1` the IC50 [7] was < 10 nM, the IC50 [8] was < 10 nM and the IC50 [9] was < 10 nM.
Compound `C=CC(=O)Nc1cccc(Nc2nc(Nc3ccc(OCCOC)cc3)ncc2F)c1` [SPEBRUTINIB] has an IC50 [10] of 66.5 nM.
In the case of `C=CC(=O)Nc1cccc(Oc2nc(Nc3ccc(OCCCN4CCOCC4)cc3)nc3ccsc23)c1`, the IC50 [11] is reported as > 40000 nM, the IC50 [10] is reported as 89.2 nM and the IC50 [12] is reported as > 100 nM.
For `C=CC(=O)Nc1cccc(Oc2nc(Nc3ccc(CN4CCOCC4)cc3)nc3ccsc23)c1`, the IC50 [11] was 12800 nM, the IC50 [10] was 85.3 nM and the IC50 [12] was > 100 nM.
